Measured values published in ChEMBL document CHEMBL2417378, “Ligand-protein interactions of selective casein kinase 1δ inhibitors” (J Med Chem, 2013).

Assays:
[1] = molecular target: T1, MAP kinase p38 (Homo sapiens, UniProt O15264+Q15759+Q16539+P53778); assay: Inhibition of p38 (unknown origin) at 1 uM; format: protein assay
[2] = molecular target: T2, Casein kinase I isoform delta (Homo sapiens, UniProt P48730); assay: Inhibition of human CK1 delta transfected in african green monkey cos7 cells after overnight incubation by whole cell assay; format: cell-based, COS-7
How it was run: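 COS-7 cells in DMEM with 10% FBS were co-transfected by lipofection with mPER3-GFP and human CK1δ plasmids (1:11), then plated. Compounds, diluted in Opti-MEM, were tested at 11 concentrations overnight at 37 °C. Cells were fixed in 4% paraformaldehyde and Hoechst-stained, and nuclear translocation of mPER3-GFP was imaged on ArrayScan.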

[3] = molecular target: Casein kinase I isoform epsilon (Homo sapiens, UniProt P49674); assay: Inhibition of CK1 epsilon (unknown origin) using PLSRTLpSVASLPGL as substrate after 85 mins by microplate reader analysis
[4] = molecular target: T2, Casein kinase I isoform delta; assay: Inhibition of CK1 delta (unknown origin) using PLSRTLpSVASLPGL as substrate after 60 mins by microplate reader analysis
[5] = molecular target: hERG (KCNH2) (Homo sapiens, UniProt Q12809); assay: Displacement of [3H]dofetilide from human ERG channel at 10 uM; conditions: probe [3H]dofetilide
[6] = molecular target: Epidermal growth factor receptor (Homo sapiens) (UniProt P00533); assay: Inhibition of EGFR (unknown origin) at 1 uM
[7] = molecular target: Tyrosine-protein kinase Lck (Homo sapiens) (UniProt P06239); assay: Inhibition of LCK (unknown origin) at 1 uM
[8] = molecular target: Mitogen-activated protein kinase kinase kinase kinase 4 (Homo sapiens) (UniProt O95819); assay: Inhibition of MAP4K4 (unknown origin) at 1 uM
[9] = molecular target: Casein kinase I isoform alpha (Homo sapiens) (UniProt P48729); assay: Inhibition of CK1 alpha (unknown origin) at 1 uM
[10] = species on record: Homo sapiens; assay: Inhibition of PKA alpha (unknown origin) at 1 uM
[11] = molecular target: T1, MAP kinase p38; assay: Inhibition of p38 (unknown origin); format: protein assay
How it was run: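 p38 IC50 determined by outside SelectScreen profiling service, ATP at Km.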

[12] = system: Plasma; assay: fCmax in C57Bl/6J mouse plasma at 32 mg/kg, sc by LC/MS analysis; format: ADME, organism-based; design: dose 32 mg/kg, route subcutaneous; conditions: in vivo
How it was run: (§1)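 Male C57BL/6J mice got a single subcutaneous dose. Plasma and whole brain were taken at 0.5–24 h (n = 4 per time). Brain was homogenized in 60% isopropanol and samples quantified by LC-MS after protein precipitation. Free fraction came from 6 h equilibrium dialysis at 37 °C of plasma or brain homogenate spiked with 1 μM compound.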

[13] = system: Brain; assay: fCmax in C57Bl/6J mouse brain at 32 mg/kg, sc by LC/MS analysis; format: ADME, organism-based; design: dose 32 mg/kg, route subcutaneous; conditions: in vivo; how it was run: as §1
[14] = system: Plasma; assay: fCmax in C57Bl/6J mouse plasma at 56 mg/kg, sc by LC/MS analysis; format: ADME, organism-based; design: dose 56 mg/kg, route subcutaneous; conditions: in vivo; how it was run: as §1
[15] = system: Brain; assay: fCmax in C57Bl/6J mouse brain at 56 mg/kg, sc by LC/MS analysis; format: ADME, organism-based; design: dose 56 mg/kg, route subcutaneous; conditions: in vivo; how it was run: as §1
[16] = molecular target: Rho-associated protein kinase 2 (Homo sapiens) (UniProt O75116); assay: Inhibition of ROCK2 (unknown origin) at 1 uM
[17] = molecular target: JNK2/JNK3 (Homo sapiens) (UniProt P53779+P45984); assay: Inhibition of JNK 2/3 (unknown origin) at 1 uM; format: protein assay
[18] = molecular target: Mitogen-activated protein kinase 14 (Homo sapiens) (UniProt Q16539); assay: Inhibition of MAPK14 (unknown origin) at 1 uM
[19] = molecular target: Tyrosine-protein kinase Lyn (Homo sapiens) (UniProt P07948); assay: Inhibition of LYN (unknown origin) at 1 uM
[20] = molecular target: Tyrosine-protein kinase ABL1 (Homo sapiens) (UniProt P00519); assay: Inhibition of ABL (unknown origin) at 1 uM
[21] = molecular target: T3, Voltage-gated inwardly rectifying potassium channel KCNH2 (Homo sapiens, UniProt Q12809); assay: Displacement of [3H]dofetilide from human ERG channel
[22] = molecular target: T3, Voltage-gated inwardly rectifying potassium channel KCNH2; assay: Inhibition of human ERG channel by electrophysiological method
[23] = system: hERG (KCNH2); assay: Therapeutic index, ratio of EC50 for human ERG channel to fCmax in mouse plasma; format: cell-free; conditions: read-out: TI
[24] = Ratio of fCmax in brain to plasma of C57Bl/6J mouse; format: ADME, cell-free
How it was run: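 Male C57BL/6J mice given a single subcutaneous dose (56 mg/kg unless noted). Plasma and whole brain were taken under isoflurane at 0.5, 1, 2, 4, 8 and 24 h (n = 4 per time point). Brain was homogenised in 4 volumes of 60% isopropanol, and samples were quantified by LC-MS after protein precipitation. Free fractions came from equilibrium dialysis of 1 μM-spiked plasma or brain homogenate (6 h, 37 °C, n = 6).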

[25] = system: Mus musculus; assay: In vivo inhibition of CK1 delta in C57Bl/6J mouse circardian rhythm model assessed as delay in phase shift at 56 mg/kg, sc after 3 days; format: functional; conditions: route subcutaneous
How it was run: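 Mice received 56 mg/kg subcutaneously for 3 days. Phase shift was taken as the start of the active period after dosing minus before dosing.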

T3 sequence (Q12809 whole entry): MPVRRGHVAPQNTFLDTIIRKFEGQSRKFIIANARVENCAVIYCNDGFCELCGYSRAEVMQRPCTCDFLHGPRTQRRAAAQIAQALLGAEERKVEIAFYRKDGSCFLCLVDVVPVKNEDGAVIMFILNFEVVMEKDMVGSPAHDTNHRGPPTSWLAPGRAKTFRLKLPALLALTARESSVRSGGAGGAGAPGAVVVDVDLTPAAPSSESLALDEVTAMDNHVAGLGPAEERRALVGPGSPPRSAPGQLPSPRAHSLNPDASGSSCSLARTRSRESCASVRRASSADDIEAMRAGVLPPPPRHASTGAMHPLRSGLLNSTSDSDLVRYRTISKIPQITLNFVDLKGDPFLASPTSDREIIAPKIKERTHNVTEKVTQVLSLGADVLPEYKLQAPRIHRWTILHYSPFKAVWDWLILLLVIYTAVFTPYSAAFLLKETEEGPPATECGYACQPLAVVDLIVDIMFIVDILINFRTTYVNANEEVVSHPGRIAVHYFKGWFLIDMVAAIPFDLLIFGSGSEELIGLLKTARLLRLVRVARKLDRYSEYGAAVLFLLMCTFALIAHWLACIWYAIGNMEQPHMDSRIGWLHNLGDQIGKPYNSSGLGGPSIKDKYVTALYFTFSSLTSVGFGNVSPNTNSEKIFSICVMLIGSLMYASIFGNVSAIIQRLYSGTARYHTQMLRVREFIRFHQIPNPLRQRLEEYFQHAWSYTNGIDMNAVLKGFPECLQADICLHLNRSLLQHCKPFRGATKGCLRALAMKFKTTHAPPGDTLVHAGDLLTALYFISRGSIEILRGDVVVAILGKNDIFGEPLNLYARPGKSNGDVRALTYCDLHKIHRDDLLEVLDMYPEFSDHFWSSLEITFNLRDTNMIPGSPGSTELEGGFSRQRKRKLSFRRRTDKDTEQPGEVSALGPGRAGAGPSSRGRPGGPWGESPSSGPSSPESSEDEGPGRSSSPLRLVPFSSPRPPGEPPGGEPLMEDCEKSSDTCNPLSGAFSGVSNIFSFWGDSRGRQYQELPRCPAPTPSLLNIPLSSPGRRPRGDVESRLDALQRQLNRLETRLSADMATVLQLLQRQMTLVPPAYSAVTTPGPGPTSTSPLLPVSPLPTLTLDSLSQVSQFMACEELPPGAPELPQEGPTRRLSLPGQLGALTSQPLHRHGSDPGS
T2 sequence (P48730 whole entry, canonical isoform): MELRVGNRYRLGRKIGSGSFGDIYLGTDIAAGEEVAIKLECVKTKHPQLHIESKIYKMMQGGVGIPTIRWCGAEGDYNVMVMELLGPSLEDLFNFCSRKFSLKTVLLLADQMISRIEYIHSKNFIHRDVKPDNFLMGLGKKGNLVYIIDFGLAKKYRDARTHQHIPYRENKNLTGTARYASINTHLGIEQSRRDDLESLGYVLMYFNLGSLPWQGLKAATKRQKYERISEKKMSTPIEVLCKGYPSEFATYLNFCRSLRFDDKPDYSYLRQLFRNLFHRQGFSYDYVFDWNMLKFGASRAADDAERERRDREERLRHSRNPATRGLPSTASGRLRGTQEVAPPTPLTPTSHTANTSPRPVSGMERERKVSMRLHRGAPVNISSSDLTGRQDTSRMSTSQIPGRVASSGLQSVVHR
Casein kinase I isoform epsilon, sequence (P49674 whole entry, canonical isoform): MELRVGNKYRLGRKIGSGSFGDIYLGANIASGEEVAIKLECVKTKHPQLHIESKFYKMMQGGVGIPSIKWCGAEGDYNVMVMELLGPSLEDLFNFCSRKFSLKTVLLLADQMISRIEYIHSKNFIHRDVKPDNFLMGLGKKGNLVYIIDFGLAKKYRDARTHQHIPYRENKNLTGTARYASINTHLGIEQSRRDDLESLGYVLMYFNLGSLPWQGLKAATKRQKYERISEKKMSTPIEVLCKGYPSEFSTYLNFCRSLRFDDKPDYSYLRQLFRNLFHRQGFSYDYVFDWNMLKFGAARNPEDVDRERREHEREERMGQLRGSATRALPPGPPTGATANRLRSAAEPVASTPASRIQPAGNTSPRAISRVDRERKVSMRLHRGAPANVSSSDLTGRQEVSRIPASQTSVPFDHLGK
Mitogen-activated protein kinase kinase kinase kinase 4 (Homo sapiens), sequence (O95819 2-1239 limits assumed): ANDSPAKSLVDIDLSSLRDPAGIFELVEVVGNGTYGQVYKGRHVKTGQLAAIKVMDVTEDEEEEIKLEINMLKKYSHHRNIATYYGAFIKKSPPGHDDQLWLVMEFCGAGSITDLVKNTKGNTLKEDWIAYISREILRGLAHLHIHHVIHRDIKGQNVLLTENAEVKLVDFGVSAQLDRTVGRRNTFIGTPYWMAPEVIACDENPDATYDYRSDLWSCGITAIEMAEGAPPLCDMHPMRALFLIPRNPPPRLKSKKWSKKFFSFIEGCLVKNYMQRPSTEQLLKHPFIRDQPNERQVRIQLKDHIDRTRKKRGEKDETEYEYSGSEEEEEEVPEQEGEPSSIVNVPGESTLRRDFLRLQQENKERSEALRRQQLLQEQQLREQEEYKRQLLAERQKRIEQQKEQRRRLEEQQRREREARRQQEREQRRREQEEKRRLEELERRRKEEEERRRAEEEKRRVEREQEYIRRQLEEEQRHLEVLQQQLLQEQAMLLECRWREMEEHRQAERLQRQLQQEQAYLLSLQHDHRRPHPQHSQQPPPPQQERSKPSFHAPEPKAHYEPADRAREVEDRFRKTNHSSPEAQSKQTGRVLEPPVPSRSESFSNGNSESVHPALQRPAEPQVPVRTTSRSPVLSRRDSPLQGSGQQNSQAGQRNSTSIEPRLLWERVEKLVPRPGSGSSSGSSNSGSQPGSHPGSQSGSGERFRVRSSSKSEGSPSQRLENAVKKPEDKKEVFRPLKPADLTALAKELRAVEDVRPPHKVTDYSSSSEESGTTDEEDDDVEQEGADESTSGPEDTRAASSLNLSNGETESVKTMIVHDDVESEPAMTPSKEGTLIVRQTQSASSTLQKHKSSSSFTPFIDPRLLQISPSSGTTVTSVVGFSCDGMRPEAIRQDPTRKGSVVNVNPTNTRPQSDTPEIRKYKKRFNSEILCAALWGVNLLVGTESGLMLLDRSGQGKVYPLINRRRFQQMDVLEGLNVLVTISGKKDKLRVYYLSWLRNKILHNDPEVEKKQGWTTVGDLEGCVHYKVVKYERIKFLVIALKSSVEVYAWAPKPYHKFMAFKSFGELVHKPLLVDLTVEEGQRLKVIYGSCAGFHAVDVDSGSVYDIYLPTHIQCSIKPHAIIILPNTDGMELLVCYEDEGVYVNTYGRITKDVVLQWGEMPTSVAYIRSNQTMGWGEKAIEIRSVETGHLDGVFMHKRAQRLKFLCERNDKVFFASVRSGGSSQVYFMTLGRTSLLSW
Epidermal growth factor receptor (Homo sapiens), sequence (P00533 whole entry): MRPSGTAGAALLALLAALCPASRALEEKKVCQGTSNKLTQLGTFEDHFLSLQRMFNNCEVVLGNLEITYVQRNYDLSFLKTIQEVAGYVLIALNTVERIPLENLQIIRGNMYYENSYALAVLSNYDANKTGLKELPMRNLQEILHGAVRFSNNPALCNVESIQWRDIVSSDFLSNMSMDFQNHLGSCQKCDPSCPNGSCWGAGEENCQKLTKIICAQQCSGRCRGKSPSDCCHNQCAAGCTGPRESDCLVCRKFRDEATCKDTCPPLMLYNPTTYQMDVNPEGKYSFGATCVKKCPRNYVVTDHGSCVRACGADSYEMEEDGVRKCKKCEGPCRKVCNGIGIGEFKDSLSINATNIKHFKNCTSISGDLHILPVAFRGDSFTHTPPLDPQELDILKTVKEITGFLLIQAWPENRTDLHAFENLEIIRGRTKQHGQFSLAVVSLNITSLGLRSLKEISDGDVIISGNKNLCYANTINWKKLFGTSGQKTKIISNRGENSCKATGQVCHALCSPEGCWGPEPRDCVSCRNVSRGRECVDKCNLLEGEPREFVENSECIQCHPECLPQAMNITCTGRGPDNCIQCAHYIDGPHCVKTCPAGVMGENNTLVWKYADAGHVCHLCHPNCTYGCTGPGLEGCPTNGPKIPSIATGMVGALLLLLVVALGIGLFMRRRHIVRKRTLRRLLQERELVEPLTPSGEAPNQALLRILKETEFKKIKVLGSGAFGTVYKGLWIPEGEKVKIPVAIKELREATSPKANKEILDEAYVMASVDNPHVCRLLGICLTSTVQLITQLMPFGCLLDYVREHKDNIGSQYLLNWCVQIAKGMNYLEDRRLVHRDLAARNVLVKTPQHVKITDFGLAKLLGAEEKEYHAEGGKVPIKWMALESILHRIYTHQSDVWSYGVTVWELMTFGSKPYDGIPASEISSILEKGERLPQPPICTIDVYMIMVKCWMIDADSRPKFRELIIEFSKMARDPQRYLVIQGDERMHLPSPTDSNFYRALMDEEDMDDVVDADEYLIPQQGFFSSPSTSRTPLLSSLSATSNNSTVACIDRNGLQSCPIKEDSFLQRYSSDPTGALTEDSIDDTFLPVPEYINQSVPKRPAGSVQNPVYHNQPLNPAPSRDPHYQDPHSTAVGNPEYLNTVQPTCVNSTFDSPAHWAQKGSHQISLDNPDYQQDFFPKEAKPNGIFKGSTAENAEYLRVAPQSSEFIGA
Casein kinase I isoform alpha (Homo sapiens), sequence (P48729 2-337 limits assumed): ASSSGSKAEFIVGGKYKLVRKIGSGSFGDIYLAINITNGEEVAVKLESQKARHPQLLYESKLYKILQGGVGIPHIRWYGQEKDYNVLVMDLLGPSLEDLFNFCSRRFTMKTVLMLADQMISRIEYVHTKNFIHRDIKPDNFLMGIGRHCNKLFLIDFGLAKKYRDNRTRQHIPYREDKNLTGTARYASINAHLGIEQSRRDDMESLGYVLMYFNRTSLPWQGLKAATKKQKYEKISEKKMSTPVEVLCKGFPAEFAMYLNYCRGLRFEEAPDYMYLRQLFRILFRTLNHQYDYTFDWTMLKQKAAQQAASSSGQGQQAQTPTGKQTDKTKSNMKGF

inhibition [1] [%]	IC50 [2] [nM]	IC50 [3] [nM]	IC50 [4] [nM]	inhibition [6] [%]	inhibition [8] [%]	IC50 [11] [nM]	fCmax [14] [µM]	fCmax [15] [µM]	SMILES	IC50 [21] [nM]	IC50 [22] [nM]	other results
42	237	81.6	14.2	–	–	–	–	–	Cn1cc(-c2ccnc(CO)c2)c(-c2ccc(F)cc2)n1	–	–	inhibition at 10 µM [5]: 6%
> 50	–	–	–	> 50	> 50	39.2	–	–	Nc1nccc(-c2c(-c3ccc(F)cc3)ncn2C2CCCCC2)n1	–	–	inhibition [7]: > 50%; inhibition [9]: > 50%; inhibition [10]: > 50%; fCmax [12]: 0.752 µM; fCmax [13]: 0.241 µM
–	63.8	67.2	12.9	–	–	3040	9.66	7.53	CNCc1cc(-c2cn(C)nc2-c2ccc(F)cc2)ccn1	–	–	–
85	545	305	48.1	80	66	126	–	–	Cn1cc(-c2ccncc2)c(-c2ccc(F)cc2)n1	–	–	inhibition [16]: 52%; inhibition [17]: 48%; inhibition [18]: 55%; inhibition [19]: 70.5%; inhibition [20]: 61%
–	90	28.2	5.3	–	–	> 1000	1.95	3.7	Cn1cc(-c2ccnc(C3COCCN3)c2)c(-c2ccc(F)cc2)n1 (single isomer, unassigned; (-))	25900	4430	–
–	39	27	–	–	–	654	8.82	2.97	Cn1cc(-c2ccnc3c2OCCNC3)c(-c2ccc(F)cc2)n1	> 79600	25700	selectivity ratio [23]: 3; Kp uu [24]: 0.33; Time [25]: 175 min
